# Measured values: publication PMC9111543 (International Journal for Parasitology: Drugs and Drug …, 2022)
# Test: Cytotoxicity assay on MRC-5 fibroblasts
# Assay type: cell-based
# Details: human, MRC-5SV2 cells
# Outline: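 MRC-5SV2 cells grown in MEM with L-glutamine, NaHCO3 and 5% hiFBS, seeded at 15,000 cells/well. Four-fold dilutions of test compound were added, with a highest in-test concentration of 64 μM. Cells were exposed for 72 h at 37 °C and 5% CO2, then incubated with resazurin for 4 h and read by fluorescence. CC50 was calculated from ≥2 independent experiments in duplicate.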
compound,measurement,value
CC[n+]1c(-c2ccccc2)c2cc(N/N=N/c3cccc(C(=N)N)c3)ccc2c2ccc(N)cc21 [isometamidium],CC50 at 72 h,22.7 µM
